Screening data from PubChem BioAssay.
Sampled rows, rich in hits. Any-hit rate of the full collection: about 0.23%.
Bim-Bcl-2: human Bim-Bcl-2 interaction inhibition | AID 950 | P10415 | hit rate 0.06% among 190,000 | inhibition, % at 10 µM | Bead-based flow cytometry, Bim peptide-Bcl-2 binding; in the data active = inhibition above about 40%;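 note: 0% = no compound wells with probe peptide and 100% = reference peptide inhibitor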
Target sequence (P10415 whole entry, looked up): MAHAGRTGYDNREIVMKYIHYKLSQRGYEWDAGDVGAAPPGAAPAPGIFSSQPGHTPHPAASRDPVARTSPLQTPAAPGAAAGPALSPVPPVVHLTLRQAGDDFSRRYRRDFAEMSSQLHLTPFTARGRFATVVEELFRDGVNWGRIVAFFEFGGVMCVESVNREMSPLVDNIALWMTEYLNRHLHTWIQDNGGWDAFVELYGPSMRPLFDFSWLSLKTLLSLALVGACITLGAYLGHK
Bcl-W Bim block: inhibitors of Bim-Bcl-W interaction, human; bead-based flow cytometry, Bim peptide-Bcl-W binding; inhibition, % at 10 µM; hit rate 0.02% among 190,000;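 note: 0% = bound tracer without compound and 100% = peptide blocker; higher means less fluorescent Bim peptide bound to Bcl-W beads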
Bim-Bfl-1: disrupts Bim binding to human Bfl-1; Q16548; Bead-based flow cytometry, Bim-Bfl-1 binding inhibition; inhibition, % at 10 µM; hit rate 0.12% among 190,000; AID 1008;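 note: 0% = wells without compound plus tracer and 100% = blocker peptide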
Target sequence (Q16548 whole entry, looked up): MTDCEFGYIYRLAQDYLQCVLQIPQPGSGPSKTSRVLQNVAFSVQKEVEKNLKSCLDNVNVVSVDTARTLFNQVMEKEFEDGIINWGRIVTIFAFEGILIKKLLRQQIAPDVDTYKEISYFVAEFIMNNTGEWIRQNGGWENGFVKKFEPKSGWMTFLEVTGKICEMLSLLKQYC
Rad51 HR inh: Rad51 (human) homologous recombination inhibition; hRad51 DNA strand exchange, fluorescence dequenching; Q06609; hit rate 0.085% among 200,000; inhibition, % at 10 µM; AID 1385;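 active = inhibition above 40% at the single screening dose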;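 note: 0% = DMSO control wells and 100% = blanks with heterologous ssDNA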
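Material: Human Rad51 nucleoprotein filaments preassembled on unlabelled ssDNA | Also added: Labelled 47-mer dsDNA for strand exchange | Dosing: Single dose, 10 µM final compound | Schedule: 30-min compound preincubation and 15-min exchange, both room temperature | Technique: Fluorescence dequenching at 485/520 nm | Measure: Percent inhibition relative to plate controls and blanks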
Bim-Bcl-B: disrupts Bim peptide binding to human Bcl-B | Q9HD36 | bead-based flow cytometry | inhibition, % at 10 µM | hit rate 0.073% among 190,000 | AID 951;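 note: 0% = tracer peptide without compound and 100% = reference inhibitor peptide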
Target sequence (Q9HD36 whole entry, looked up): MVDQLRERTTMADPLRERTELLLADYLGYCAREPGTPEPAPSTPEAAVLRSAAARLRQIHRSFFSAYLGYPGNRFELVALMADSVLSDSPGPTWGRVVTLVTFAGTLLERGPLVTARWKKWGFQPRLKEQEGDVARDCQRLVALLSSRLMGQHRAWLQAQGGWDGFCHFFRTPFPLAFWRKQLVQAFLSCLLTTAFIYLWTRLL
Bim-Bcl-XL: inhibitors of Bim-Bcl-XL interaction, human | hit rate 0.04% among 190,000 | Q07817 | inhibition, % at 10 µM | Bim peptide-Bcl-XL binding, bead flow cytometry, fluorescence | AID 1007
Starred values were filed as active, the others as inactive; ? = inconclusive; / = not tested or not shown. Cut-off read from the data, not from the text of the source, unless noted: active = inhibition above about 40%.

SMILES	Bim-Bcl-2	Bcl-W Bim block	Bim-Bfl-1	Rad51 HR inh	Bim-Bcl-B	Bim-Bcl-XL
CNc1ccc(Br)cc(C(=O)/C=C/c2ccc(OC)cc2OC)c1=O	25.0	27.0	41.0*	-6.7	3.0	28.0
Cc1cc[n+]2cc(-c3cccc([N+](=O)[O-])c3)c(-c3cccc([N+](=O)[O-])c3)cc2c1	12.0	14.0	10.0	-42.7	43.0*	8.0
CN(C)CCn1c(N)nc2ccccc21	/	/	/	4.8	/	/
COC(=O)[C@H](CC(C)C)NC(=O)N1CCC(C)CC1	/	/	/	5.9	/	/
O=C(Nc1ccc(Cl)cc1)OCc1cn(-c2ccccc2)nn1	5.0	1.0	5.0	4.8	1.0	0.0
Cc1ccc(/C=C/S(=O)(=O)NCC(=O)OCC(=O)N2CC(=O)Nc3ccccc32)cc1	/	/	/	15.5	/	/
Cc1cc(NC(=O)CSc2nncn2-c2ccccc2)no1	0.0	-1.0	-2.0	-5.5	0.0	1.0
CN=C(NC1CCCCC1)c1ccc(Cl)cc1	13.0	24.0	49.0*	/	-26.0	1.0
O=C1C(C=NCCCn2ccnc2)=C(O)c2ccccc21	/	/	/	-2.7	/	/
CC[n+]1c(/C=C/C=C/N(C(C)=O)c2ccccc2)sc2ccccc21	/	43.0*	9.0	-251.8	2.0	/
O=[N+]([O-])c1ccc(N/N=C/c2cccc(O)c2O)c(S(=O)(=O)N2CCOCC2)c1	-2.0	2.0	-1.0	-4.7	-9.0	-3.0
COC(=O)c1ccccc1NC(=O)CN1CCN(c2ccccn2)CC1	-7.0	-1.0	-4.0	34.6	-1.0	-3.0
O=C1C(Cl)=C(N2CCCCC2)C(=O)C(Cl)=C1c1cnc(N2CCCCC2)s1	69.0*	85.0*	91.0*	-3.8	52.0*	49.0*
CCOC(=O)N1CCN(c2cc(NCCC(=O)O)c3c4c(onc24)-c2ccccc2C3=O)CC1	31.0	39.0	43.0*	/	38.0	40.0*
Cc1ccc(OCc2nnc(NC(=O)c3ccco3)s2)cc1	-10.0	5.0	-10.0	-10.1	-6.0	0.0
CC(=O)c1ccc(-n2c(=O)[nH]c(=O)c3c(N)c(C(=O)c4ccc(Cl)cc4)sc32)cc1	/	/	/	-5.3	/	/
COc1ccc(CCNC(=O)c2cc(-c3ccccn3)nc3c(Cl)cccc23)cc1OC	41.0*	16.0	1.0	4.0	53.0*	56.0*
COc1ccc(CNS(=O)(=O)c2cccc(S(=O)(=O)N3CCOCC3)c2)cc1	-9.0	-2.0	-11.0	2.6	-8.0	-12.0
COc1ccc(N(CC(=O)NC2CCCCC2)C(=O)CNC(=O)c2ccco2)cc1	-2.0	0.0	-6.0	-2.6	-1.0	-2.0
O=C(CN(Cc1ccco1)C(=O)CCC(=O)Nc1nccs1)NCc1ccccc1	?	/	/	124.7*	/	/
Cc1ccc(C(=O)/C=C\C(=O)c2ccc(C)cc2)cc1	3.0	-2.0	9.0	-2.3	-4.0	-3.0
CCOC(=O)C(=NCC1CCCO1)NNc1ccccc1Cl (stereo not given)	/	/	/	43.9*	/	/
S=c1[nH]cc(-c2ccccc2)n1-c1ccccc1Cl	-12.0	-3.0	-14.0	-7.3	26.0	-4.0
Cc1ccc(NC(=S)N/N=C/c2cccn2Cc2ccccc2F)cc1	/	/	/	-13.7	/	/
O=C(NC1CCCCC1)Sc1ccc(Cl)cc1	-3.0	-3.0	-10.0	4.9	-4.0	-5.0
SMILES	Bim-Bcl-2	Bcl-W Bim block	Bim-Bfl-1	Rad51 HR inh	Bim-Bcl-B	Bim-Bcl-XL
CCCOc1ccccc1N/C(=N/c1nc(C)cc(C)n1)NC(=O)COc1ccc(OC)cc1	-10.0	-6.0	-15.0	96.7*	-10.0	-10.0
O=C1C(=O)c2ccc(-c3ccccc3)cc2-c2ccccc21	32.0	25.0	41.0*	-4.5	21.0	38.0
CC(C)(C)C(=O)Nc1nnc(COc2ccc(Cl)cc2)s1	/	/	/	6.3	/	/
COc1cccc(NC(=O)c2oc3ccccc3c2NC(C)=O)c1	0.0	0.0	-1.0	112.3*	-3.0	0.0
COc1cc2[nH]c(=S)nc(NC3CCCC3)c2cc1OC	18.0	31.0	27.0	-2.9	27.0	44.0*
COC(=O)c1ccccc1N/C=C1\CCc2c(c(C)nn2-c2ccccn2)C1=O	20.0	37.0	50.0*	0.0	6.0	7.0
CC1CCN(CCCn2c(SCC(=O)Nc3ccccc3Cl)nc3ccccc3c2=O)CC1	-1.0	-1.0	0.0	1.0	-1.0	-1.0
CCOc1ncccc1C(=O)OC(C)C(=O)Nc1ccc(CC)cc1 (stereo not given)	50.0*	0.0	18.0	-4.1	55.0*	1.0
COc1cc(C(F)(F)F)c(C(=O)NCc2cccc(Cl)c2)cn1	/	/	/	4.1	/	/
COc1cccc(NC(=O)N2CCN(S(C)(=O)=O)CC2)c1	1.0	-5.0	3.0	3.4	-1.0	-4.0
Cc1c(C(=O)Oc2ccc(-c3cnc4ccccc4n3)cc2)cccc1[N+](=O)[O-]	10.0	12.0	40.0*	0.6	-11.0	0.0
COC(=O)COc1ccc(S(=O)(=O)NCCC2=CCCCC2)cc1C	-16.0	-6.0	-26.0	45.2*	-8.0	-11.0
COCCCn1c(=S)[nH]c(C)c(C)c1=O	/	/	/	-14.2	/	/
COc1cc(NC(=O)c2c(F)c(F)c(F)c(F)c2F)c(OC)cc1Cl	-6.0	-2.0	-5.0	1.6	-7.0	-6.0
N#CC(C#N)=C1C=CC=CN1/C(=C\c1ccccc1Cl)C(=O)c1ccccc1	30.0	34.0	59.0*	/	1.0	16.0
Nc1ccc2c(c1)C(=O)C(=O)c1ccccc1-2	4.0	5.0	0.0	-9.3	5.0	-9.0
COc1ccccc1NC(=S)N1CCn2cccc2C1c1cccnc1 (stereo not given)	-3.0	-6.0	-5.0	6.3	-6.0	-4.0
CC(C)(C)C1=CC(=O)C(=O)C(C(C)(C)C)=C1	18.0	9.0	56.0*	22.4	2.0	0.0
Cc1ccc(CNC(=O)CCCC(=O)Nc2cc(C)on2)cc1	-3.0	-4.0	-7.0	-0.6	-8.0	-4.0
CNc1ccc(Br)cc(C(=O)/C=C/c2cccc(OC)c2)c1=O	32.0	9.0	27.0	2.0	-19.0	8.0
O=C(CNC(=O)c1ccc(S(=O)(=O)N2CCCC2)cc1)N/N=C/c1ccc(Cl)cc1Cl	13.0	7.0	9.0	4.8	50.0*	6.0
COc1cc(N=c2ssnc2Cl)c(OC)cc1Cl	3.0	8.0	31.0	-2.4	-13.0	10.0
Cc1ccc2cc(C)c(Sc3nnnn3-c3ccccc3)nc2c1	26.0	28.0	40.0*	2.8	23.0	42.0*
O=C(CNS(=O)(=O)/C=C/c1ccccc1)OC1CCOC1=O (stereo not given)	-1.0	-3.0	4.0	6.4	0.0	-2.0
O=C(COC(=O)c1cccnc1Cl)NCc1cccs1	-1.0	-1.0	-4.0	-4.4	0.0	-6.0
Cc1ccc(CNC(=O)CSc2nc3c(sc4ccccc43)c(=O)n2CCCN2CCCC2)cc1	-4.0	-6.0	-3.0	42.7*	-6.0	-2.0
